Experimental data reported in ChEMBL document CHEMBL1811881, “Development of 3-substituted-androsterone derivatives as potent inhibitors of 17β-hydroxysteroid dehydrogenase type 3” (Bioorg Med Chem, 2011).
Active and inactive are the calls of the source. The calls are words filed in the database; no cut-off is given here.

Experiments:
[1] = target: T1, 17-beta-hydroxysteroid dehydrogenase type 3 (Homo sapiens) (UniProt P37058); test: Inhibition of 17Beta-HSD3 expressed in homogenized HEK293 cells assessed as transformation of [14C]-4-androstene-3,17-dione into [14C]-testosterone in presence of NADPH at 1 uM; type: cell-based
T1 sequence (whole entry): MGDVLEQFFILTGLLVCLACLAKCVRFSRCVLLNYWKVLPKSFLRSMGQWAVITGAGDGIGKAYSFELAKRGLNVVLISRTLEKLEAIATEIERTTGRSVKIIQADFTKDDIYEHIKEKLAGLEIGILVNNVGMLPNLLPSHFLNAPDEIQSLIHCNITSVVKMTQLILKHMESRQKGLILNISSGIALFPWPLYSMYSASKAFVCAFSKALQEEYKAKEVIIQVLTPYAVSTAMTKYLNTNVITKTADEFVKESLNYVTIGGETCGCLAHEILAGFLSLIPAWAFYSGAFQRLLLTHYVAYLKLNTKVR
In short: (§1)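 HEK-293 cells overexpressing 17β-HSD3 were briefly homogenized. The enzyme assay measured conversion of 50 nM [4-14C]-4-androstene-3,17-dione to [14C]-testosterone with NADPH in excess (5 mM). Inhibitor was dissolved in ethanol, and the ethanol-only control was used to derive % inhibition at each concentration. Error 10%.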

[2] = target: T1, 17-beta-hydroxysteroid dehydrogenase type 3 (Homo sapiens); test: Inhibition of 17Beta-HSD3 expressed in homogenized HEK293 cells assessed as transformation of [14C]-4-androstene-3,17-dione into [14C]-testosterone in presence of NADPH at 0.1 uM; type: cell-based; in short: as §1
[3] = target: T1, 17-beta-hydroxysteroid dehydrogenase type 3 (Homo sapiens); test: Inhibition of 17Beta-HSD3 expressed in homogenized HEK293 cells assessed as transformation of [14C]-4-androstene-3,17-dione into [14C]-testosterone in presence of NADPH at 0.01 uM; type: cell-based; in short: as §1
[4] = target: T1, 17-beta-hydroxysteroid dehydrogenase type 3 (Homo sapiens); test: Inhibition of 17Beta-HSD3 expressed in intact HEK293 cells assessed as transformation of [14C]-4-androstene-3,17-dione into [14C]-testosterone in presence of NADPH at 1 uM after 1 hr incubation; type: cell-based
In short: (§2)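 HEK-293 cells were grown in MEM with 10% FBS at 37 °C under 5% CO2, seeded at 200,000 cells/well, and transfected with 2 µg/well of a 17β-HSD3 expression plasmid. Intact cells then got 50 nM [4-14C]-4-androstene-3,17-dione plus inhibitor in ethanol (0.5% v/v) for 1 h. Radiolabelled steroids were extracted from the medium and quantified. Triplicate; % transformation was used to derive IC50.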

[5] = target: T1, 17-beta-hydroxysteroid dehydrogenase type 3 (Homo sapiens); test: Inhibition of 17Beta-HSD3 expressed in intact HEK293 cells assessed as transformation of [14C]-4-androstene-3,17-dione into [14C]-testosterone in presence of NADPH at 0.1 uM after 1 hr incubation; type: cell-based; in short: as §2
[6] = target: T2, Androgen receptor (Mus musculus) (UniProt P19091); test: Activation of androgen receptor in androgen-sensitive (AR+) mouse Shionogi cells assessed as stimulation of cell proliferation after 10 days at 1 uM relative to control
T2 sequence (whole entry): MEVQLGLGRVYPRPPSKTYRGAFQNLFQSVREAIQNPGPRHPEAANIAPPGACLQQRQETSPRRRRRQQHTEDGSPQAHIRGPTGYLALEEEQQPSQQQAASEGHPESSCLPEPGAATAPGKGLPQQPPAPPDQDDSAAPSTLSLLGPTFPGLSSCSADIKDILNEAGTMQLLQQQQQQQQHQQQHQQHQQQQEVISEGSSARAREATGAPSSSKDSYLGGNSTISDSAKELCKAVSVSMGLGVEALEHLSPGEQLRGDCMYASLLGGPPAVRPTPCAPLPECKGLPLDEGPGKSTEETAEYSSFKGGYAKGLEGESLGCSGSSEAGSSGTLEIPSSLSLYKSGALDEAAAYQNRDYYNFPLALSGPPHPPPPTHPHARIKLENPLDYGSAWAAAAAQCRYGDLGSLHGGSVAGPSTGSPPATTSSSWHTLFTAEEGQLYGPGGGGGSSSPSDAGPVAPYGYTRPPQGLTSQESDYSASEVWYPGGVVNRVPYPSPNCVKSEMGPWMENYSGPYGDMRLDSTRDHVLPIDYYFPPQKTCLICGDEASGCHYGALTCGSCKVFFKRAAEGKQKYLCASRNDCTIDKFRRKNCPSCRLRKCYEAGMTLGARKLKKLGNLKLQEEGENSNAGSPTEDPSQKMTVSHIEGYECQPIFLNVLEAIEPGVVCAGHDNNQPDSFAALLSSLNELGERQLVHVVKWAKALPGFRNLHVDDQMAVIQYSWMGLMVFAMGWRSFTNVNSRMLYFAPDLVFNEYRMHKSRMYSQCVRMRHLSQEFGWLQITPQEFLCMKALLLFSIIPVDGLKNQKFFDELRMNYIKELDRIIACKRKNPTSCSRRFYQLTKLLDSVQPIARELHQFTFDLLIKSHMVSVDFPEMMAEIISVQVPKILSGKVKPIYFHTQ
In short: (§3)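 Androgen-sensitive (AR+) Shionogi cells. Inhibitors and reference compounds were each tested at 0.1 and 1.0 µM. Androgenicity is reported as % cell proliferation versus control, with basal proliferation set to 100%. DHT (0.1 µM) served as androgen reference and hydroxyflutamide as antiandrogen. Data are mean ± SEM of one experiment in triplicate.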

[7] = target: T3, 17-beta-hydroxysteroid dehydrogenase type 3 (Homo sapiens, UniProt P37058); test: Inhibition of 17Beta-HSD3 expressed in intact HEK293 cells assessed as transformation of [14C]-4-androstene-3,17-dione into [14C]-testosterone in presence of NADPH after 1 hr incubation; type: cell-based; in short: as §2
T3 sequence (P37058 whole entry): T1 sequence (whole entry)

[8] = target: T2, Androgen receptor (Mus musculus); test: Activation of androgen receptor in androgen-sensitive (AR+) mouse Shionogi cells assessed as stimulation of cell proliferation after 10 days relative to control; in short: as §3

| SMILES | inhibition [1] [%] | inhibition [2] [%] | inhibition [3] [%] | inhibition [4] [%] | inhibition [5] [%] | Activity [6] | IC50 [7] [nM] | Activity [8] |
| --- | --- | --- | --- | --- | --- | --- | --- | --- |
| C[C@]12CC[C@](O)(CN3CCCCC3)C[C@@H]1CC[C@@H]1[C@@H]2CC[C@]2(C)C(=O)CC[C@@H]12 | 69 | 19 | 9 | 23 | – | – | – | – |
| C[C@]12CC[C@@]3(C[C@@H]1CC[C@@H]1[C@@H]2CC[C@]2(C)C(=O)CC[C@@H]12)CN(Cc1ccccc1)C(=O)O3 | 93 | 86 | 21 | – | 44 | inactive | – | – |
| CN(Cc1ccccc1)C[C@@]1(O)CC[C@@]2(C)[C@@H](CC[C@@H]3[C@@H]2CC[C@]2(C)C(=O)CC[C@@H]32)C1 | 89 | 79 | 28 | 92 | 48 | – | – | – |
| C[C@@H]1CN(S(=O)(=O)c2ccccc2C(F)(F)F)[C@@H](C)CN1C[C@@]1(O)CC[C@@]2(C)[C@@H](CC[C@@H]3[C@@H]2CC[C@]2(C)C(=O)CC[C@@H]32)C1 | – | 92 | 55 | – | 84 | inactive | 6 | – |
| CC(C)(O)C(=O)Nc1ccc([N+](=O)[O-])c(C(F)(F)F)c1 | – | – | – | – | – | – | – | inactive |
| C[C@]12CC[C@@]3(C[C@@H]1CC[C@@H]1[C@@H]2CC[C@]2(C)C(=O)CC[C@@H]12)CN(CCC(CN1CCOCC1)OC(=O)C1CCCCC1)C(=O)O3 (stereo partly drawn) | – | – | – | – | – | – | 51 | inactive |
| CCN(Cc1ccccc1)C[C@@]1(O)CC[C@@]2(C)[C@@H](CC[C@@H]3[C@@H]2CC[C@]2(C)C(=O)CC[C@@H]32)C1 | 90 | 85 | 42 | 94 | 86 | 314% | – | – |
| CCCCN(CCCC)C[C@@]1(O)CC[C@@]2(C)[C@@H](CC[C@@H]3[C@@H]2CC[C@]2(C)C(=O)CC[C@@H]32)C1 | 85 | 70 | 13 | 90 | 53 | – | – | – |
| CCN(CC)C[C@@]1(O)CC[C@@]2(C)[C@@H](CC[C@@H]3[C@@H]2CC[C@]2(C)C(=O)CC[C@@H]32)C1 | 60 | 10 | 0 | 14 | – | – | – | – |
| C[C@]12CC[C@](O)(CN3CCN(c4ccccc4)CC3)C[C@@H]1CC[C@@H]1[C@@H]2CC[C@]2(C)C(=O)CC[C@@H]12 | 89 | 78 | 13 | 68 | – | – | – | – |
| C[C@]12CC[C@](O)(CN3CCC(Cc4ccccc4)CC3)C[C@@H]1CC[C@@H]1[C@@H]2CC[C@]2(C)C(=O)CC[C@@H]12 | 90 | 82 | 40 | 52 | – | – | – | – |
| C[C@]12CC[C@](O)(CN3CCC(N4CCCCC4)CC3)C[C@@H]1CC[C@@H]1[C@@H]2CC[C@]2(C)C(=O)CC[C@@H]12 | 69 | 4 | 0 | 20 | – | – | – | – |
| C[C@]12CC[C@](O)(Cc3ccccc3)C[C@@H]1CC[C@@H]1[C@@H]2CC[C@]2(C)C(=O)CC[C@@H]12 | – | – | – | – | – | 396% | – | – |
| C[C@]12CC[C@](O)(CN3CCN(Cc4ccccc4)CC3)C[C@@H]1CC[C@@H]1[C@@H]2CC[C@]2(C)C(=O)CC[C@@H]12 | 90 | 72 | 35 | 80 | 37 | – | – | – |
| C[C@]12CC[C@](O)(CN3CCN(Cc4cccc(Cl)c4)CC3)C[C@@H]1CC[C@@H]1[C@@H]2CC[C@]2(C)C(=O)CC[C@@H]12 | – | 85 | 26 | 75 | – | – | – | – |
